Screens deposited in PubChem by several laboratories.
DAGLB inh: blocks human DAGLB lipase activity | Q8NCG7 | HEK293T DAGLB membrane lysate, EnzChek fluorogenic substrate | inhibition, % at 5.17 µM | actives 0.059% (n = 340,000) | AID 504411; in the data active = inhibition above about 34%;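 note: 0% = enzyme with vehicle and 100% = wells lacking enzyme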
ANO1 activ: activates or potentiates the mouse TMEM16A chloride channel; Q8BHY3; HEK293 TMEM16A/YFP-H148Q/I152L, iodide quench fluorescence; active compounds read low; B-score at 10 µM; actives 0.3% (n = 340,000); AID 623877;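 active = fluorescence-ratio B-score plate-corrected deviation score at least 3 library SD below zero, with starting fluorescence score within 5 deviations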;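 note: channel opened by trigger with iodide after compound preincubation; score built on the fluorescence ratio of max minus min over baseline; more negative score means more quench and so TMEM16A activation or potentiation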
TMEM16A inh: mouse TMEM16A channel inhibition, primary screen; normalized B-score (activity score, 25-100; higher = stronger inhibition) at 10 µM; HEK293 TMEM16A/YFP iodide influx fluorescence, ionomycin; actives 1.2% (n = 310,000);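 active = ratio plate-corrected score three or more library SD toward inhibition, starting fluorescence score within five deviations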;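 note: score derived from kinetic fluorescence span divided by baseline fluorescence per well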
MT1-MMP act inh: MT1-MMP (human) activation inhibition; AID 651647; actives 0.061% (n = 360,000); GFP/RFP ratio change, % at 20 µM; HT1080 RFP-PRO-GFP cells, GFP/RFP ratio fluorescence, overnight; percent of plate control window, DMSO zero;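 active = GFP/RFP ratio change of at least 30% with cell ATP level not reduced by more than half and red fluorescence within 50% of control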
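Assay system: HT1080 cells carrying an RFP-PRO-GFP reporter | Dosing: Single dose of 20 µM compound, 1% DMSO final | Incubation: Cells overnight before dosing, compound overnight, 37 °C, 5% CO2 | Evaluation: GFP/RFP fluorescence ratio | Control set: DMSO and RFP-L50D-GFP cell wells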
TMEM16A reconf: re-confirmation of mouse TMEM16A chloride channel inhibitors. HEK293 TMEM16A/YFP-H148Q, iodide quench fluorescence; ionomycin added to raise cell calcium. inhibition, % at 10 µM. AID 652189. actives 39% (n = 2,300). shares compounds with TMEM16A inh;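 active = mean duplicate percent inhibition, scaled so buffer wells are 0 and the reference blocker 100, over three buffer SD above buffer mean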
TMEM16A Ca cntr: counter-screen for TMEM16A inhibitors: effect on calcium mobilization; shares compounds with TMEM16A inh; TMEM16A/YFP HEK293, Fluo4 calcium mobilization; actives 2% (n = 2,300); calcium response (% of ionomycin), % at 10 µM; AID 652231;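 active = duplicate-averaged calcium signal over 20% of the ionomycin maximum, relative to buffer baseline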;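 note: each well's signal is peak minus trough fluorescence divided by its pre-addition baseline; 0% = buffer wells and 100% = ionomycin wells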
Parental YFP cnt: counter-screen for TMEM16A inhibitors: effect in parental YFP-HEK293 cells. shares compounds with TMEM16A inh. iodide YFP quench, ionomycin. YFP ratio F(max-min)/F0 at 10 µM. 2,300 tested, under 10 active. AID 652233;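 active = yellow fluorescent protein signal ratio exceeding the buffer control mean by over 5 SD of those controls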;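 note: ratio is mean of duplicate wells from kinetic YFP trace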
ClC-1 inh: blocks the rat ClC-1 voltage-dependent chloride channel. AID 652236. ratio percent, % at 10 µM. CHO ClC-1-YFP, iodide influx fluorescence quench; iodide control reads 0, buffer control 100. 2,300 tested, under 10 active. shares compounds with TMEM16A inh;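 active = duplicate-mean ratio percent above the mean of iodide-only control wells, which defines zero, plus 5 of their SD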;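 note: higher percent means stronger block of ClC-1 iodide influx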
Target sequence (P35524 whole entry, looked up): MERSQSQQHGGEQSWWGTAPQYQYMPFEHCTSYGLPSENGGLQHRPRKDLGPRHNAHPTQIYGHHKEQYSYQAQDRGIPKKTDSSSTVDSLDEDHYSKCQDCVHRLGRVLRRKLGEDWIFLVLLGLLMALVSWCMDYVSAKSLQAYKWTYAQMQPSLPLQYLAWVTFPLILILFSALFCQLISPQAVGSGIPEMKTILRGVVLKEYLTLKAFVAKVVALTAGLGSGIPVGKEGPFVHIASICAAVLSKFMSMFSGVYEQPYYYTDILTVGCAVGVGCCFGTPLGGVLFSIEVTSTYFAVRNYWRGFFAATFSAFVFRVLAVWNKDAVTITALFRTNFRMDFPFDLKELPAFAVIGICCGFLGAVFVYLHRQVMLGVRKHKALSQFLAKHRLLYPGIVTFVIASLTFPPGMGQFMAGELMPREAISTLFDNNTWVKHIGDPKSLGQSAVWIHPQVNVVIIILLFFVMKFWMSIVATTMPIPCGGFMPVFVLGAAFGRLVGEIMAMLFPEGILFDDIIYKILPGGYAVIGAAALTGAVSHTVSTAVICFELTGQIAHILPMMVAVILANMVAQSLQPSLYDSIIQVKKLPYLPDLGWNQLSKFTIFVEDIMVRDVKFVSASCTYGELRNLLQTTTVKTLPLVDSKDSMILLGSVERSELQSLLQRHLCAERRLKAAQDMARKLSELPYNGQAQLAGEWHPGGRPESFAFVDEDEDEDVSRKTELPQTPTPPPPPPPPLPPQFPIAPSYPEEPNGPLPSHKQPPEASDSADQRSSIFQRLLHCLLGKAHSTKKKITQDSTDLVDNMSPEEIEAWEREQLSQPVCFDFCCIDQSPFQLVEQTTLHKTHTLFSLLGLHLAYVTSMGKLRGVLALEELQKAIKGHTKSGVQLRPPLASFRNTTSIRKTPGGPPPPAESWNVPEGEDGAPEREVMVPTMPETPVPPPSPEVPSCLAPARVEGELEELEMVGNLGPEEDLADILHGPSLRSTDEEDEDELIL
Starred values were filed as active, the others as inactive; i = inactive; · = not tested or not shown. A selection: hits, their analogues and other compounds. The true share with any hit is near 1.3%.

SMILES	DAGLB inh	ANO1 activ	TMEM16A inh	MT1-MMP act inh	TMEM16A reconf	TMEM16A Ca cntr	Parental YFP cnt	ClC-1 inh
CC(C)OC(=O)C1C2C=CC3(CN(C(C)c4ccc(Br)cc4)C(=O)C13)O2 (stereo not given)	0	i	25*	0	i	i	-1.2	-14
CC(=O)c1ccc(C(=O)N2CCC(CO)(Cc3cccc(C(F)(F)F)c3)CC2)cc1	-6	i	100*	-3	i	i	-1.2	-6
CCc1cc(C)cc(OCCNC(=O)c2ncn[nH]2)c1	0	i	i	8	·	·	·	·
O=C(Nc1ccccc1N1CCCC1)c1ccccc1F	-10	i	i	-3	·	·	·	·
O=C(NCC(c1ccco1)N1CCc2ccccc2C1)C(=O)Nc1ccc(F)cc1F (stereo not given)	-5	i	i	1	·	·	·	·
COc1ccccc1-c1c(-c2ccc(OCC(=O)NN)cc2O)n[nH]c1C(F)(F)F	0	i	i	9	·	·	·	·
OC1(c2ccc(OC(F)F)cc2)CSC(=Nc2cccnc2)N1C1CC1 (stereo not given)	2	i	100*	-1	20%*	i	-1.3	-24
O=C(Cn1cnc2ccccc21)Nc1ccc(SC(F)F)cc1	-4	i	25*	0	20%*	i	-0.9	-20
Cc1ccc(S(=O)(=O)Nc2nc3ccccc3nc2NCc2ccco2)cc1	-1	i	i	-58	·	·	·	·
N#Cc1c(NC(=O)CN2CCN(C(=O)c3ccco3)CC2)sc2c1CCCCC2	2	i	25*	-6	i	i	-1.2	-18
Cc1nc(-c2cccc(NC(=O)COc3ccc(Cl)cc3)c2)cs1	-16	i	25*	-1	i	i	-1.1	-5
COc1ccc(OC)c(C2(O)CSC(=Nc3cccnc3)N2Cc2ccco2)c1 (stereo not given)	-2	i	i	-1	·	·	·	·
CCC(C)C(=O)Nc1ccc(S(=O)(=O)N2CCCC2)cc1 (stereo not given)	-1	i	i	0	·	·	·	·
Cc1cc2nc(C(C)(C)C)c(Cc3ccccc3)n2c(C)c1Br	·	·	·	-4	·	·	·	·
Cc1ccc(Sc2ccc(S(=O)(=O)Nc3ccc(CC(=O)O)cc3)cc2)cc1C	6	i	·	-6	·	·	·	·
Cc1ccc(CNC(=O)CC(C)S(=O)(=O)c2ccc3c(c2)NC(=O)C(C)S3)cc1 (stereo not given)	-2	i	25*	-1	22%*	i	-0.95	-8
CCCCC(CC)CO (stereo not given)	-3	i	·	2	·	·	·	·
COc1ccc(CCNC(=O)CCCn2c(=S)[nH]c3ccsc3c2=O)cc1OC	-1	·	·	0	·	·	·	·
Cc1cc(C(=O)OCC(=O)Nc2ccc(F)cc2F)c(C)o1	-5	i	100*	0	i	i	-0.87	-16
CCOC(=O)C1(C)CCN1C(=O)c1cccc2ccccc12 (stereo not given)	·	·	·	2	·	·	·	·
O=C(c1ccc(Cl)cc1)N1N=CCC1(O)c1ccc(Cl)cc1 (stereo not given)	-9	i	i	2	·	·	·	·
O=C(CCC1COc2ccccc2O1)NCc1ccccc1 (stereo not given)	-1	i	100*	2	i	i	-1.1	-16
CC(NC(=O)CN1C(=O)NC2(CCCCC2)C1=O)c1ccc(S(N)(=O)=O)cc1 (stereo not given)	2	i	·	-2	·	·	·	·
CCOc1cc(CNCCO)cc(Br)c1OCc1ccccc1Cl	-5	i	25*	-5	i	i	-1.2	-18
CN(C)c1ccc(/C=C/c2ccc3ccccc3[n+]2C)cc1	14	i	i	87	·	·	·	·
SMILES	DAGLB inh	ANO1 activ	TMEM16A inh	MT1-MMP act inh	TMEM16A reconf	TMEM16A Ca cntr	Parental YFP cnt	ClC-1 inh
CCCCn1c(N)c(N(C)C(=O)c2cc3c(s2)CCCCC3)c(=O)[nH]c1=O	-1	i	·	1	·	·	·	·
O=C1CC(c2ccco2)Cc2nc(N3CCN(Cc4ccc5c(c4)OCO5)CC3)ncc21 (stereo not given)	-14	i	25*	0	i	i	-0.95	-4
COC(=O)C1=C(C(=O)OC)SC(=C2C(=S)C(C)(C)N(C(=O)CC(C)C)c3ccccc32)S1	3	i	25*	29	i	i	-1.1	-12
CC(=O)c1c(C)[nH]c(C(=O)CSc2nc3ccc(C)cc3[nH]2)c1C	1	i	i	-6	i	i	-0.82	-1
CCOC(=O)C(=O)Nc1ccc(S(=O)(=O)Nc2ncccn2)cc1	2	i	25*	1	i	i	-1.1	2
Cc1ccc(C(C)C)cc1OCC(=O)Nc1ccc(N2CCCCC2)cc1	-14	i	25*	0	i	i	-0.69	0
CCn1c(=O)c(=O)[nH]c2cc(C(=O)NC3CC3)ccc21	-3	i	i	1	·	·	·	·
O=S(=O)(c1ccc(Cl)c(S(=O)(=O)N2CCCC2)c1)N1CCCC1	-2	i	i	-4	·	·	·	·
CCOC(=O)N1CCN(C(=O)CSCC(=O)Nc2nc(-c3ccc(-c4ccccc4)cc3)cs2)CC1	-4	i	100*	7	24%*	i	-0.87	-20
COC1=CC(C)C2CC3OC(=O)CC4C(C)=C(OC)C(=O)C(C2(C)C1=O)C34C (stereo not given)	·	·	·	1	·	·	·	·
Nc1nc(Cl)cc(N2CCC(c3cc(-c4ccc(Cl)cc4Cl)n[nH]3)CC2)n1	0	i	100*	3	i	i	-1	-6
c1ccc(CCCNc2ncnc3nc[nH]c23)cc1	0	i	i	2	·	·	·	·
CCN1/C(=C/C=C/C=C/C=C/c2sc3ccccc3[n+]2CC)Sc2ccccc21	12	i	i	27	45%*	i	-0.88	-18
N#Cc1ccc(NC(=S)N2CCC3CC2c2cc(-c4ccc5c(c4)OCO5)ccc23)cc1 (stereo not given)	·	·	·	0	·	·	·	·
CC(C)CC(NS(=O)(=O)OCC(Cl)(Cl)Cl)c1ccccc1 (stereo not given)	-9	i	100*	6	56%*	i	-1.1	-3
CCOC(=O)C1=C(COC(=O)c2cc(S(=O)(=O)N3CCOCC3)ccc2F)NC(=O)NC1C (stereo not given)	-1	i	·	-4	·	·	·	·
OC[C@@H]1CN(CCc2ccccc2)C[C@H](n2cnc3c(NCc4ccc(F)cc4)ncnc32)O1	·	·	·	3	·	·	·	·
COc1ccccc1-n1c(=O)oc2ccc(Cl)cc2c1=O	-1	i	25*	-13	22%*	i	-1.1	-10
O=C(CNC(=O)c1ccc(N2CCCC2=O)cc1)Nc1ccc(F)c(F)c1F	-2	i	·	-3	·	·	·	·
